Consider 16 molecules from ChEMBL document CHEMBL1133607, “Nonpeptide analogues of dynorphin A(1-8): design, synthesis, and pharmacological evaluation of kappa-selective agonists” (J Med Chem, 2000).

Molecules are shown by their SMILES. Residues, ends and D or L forms follow the SMILES beside them. *: point of attachment. X1 = CC1C2Cc3ccc(O)cc3[C@]1(C)CCN2CC1C[C@]1(C(=O)*)c1ccccc1

Assay [1] has as its target Opioid receptors; mu & kappa (UniProt P41145+P35372). Briefly: Ratio of affinity towards mu and kappa opioid receptors. In kind it is protein assay.
The target in another assay is Mu-type opioid receptor (Rattus norvegicus, UniProt P33535). Briefly: Displacement of [3H]diprenorphine from opioid receptor mu 1 on crude membrane fractions obtained from whole rat brain (minus cerebellum). The assay is classed as tissue-based. The method in brief:
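Rat whole-brain (minus cerebellum) crude membranes, 1 mg protein/tube, in 50 mM Tris-HCl pH 7.4 with aprotinin, leupeptin and bacitracin. […] U50,488 and DADLE (300 nM each) saturate κ and δ sites; 1 µM DAMGO defines nonspecific binding. Compounds tested at 10^-11 to 10^-5 M. Ki values are the mean of three experiments in duplicate.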

The target in assay [2] is Kappa-type opioid receptor (Cavia porcellus, UniProt P41144). Briefly: Displacement of [3H]-U-69,593 from Opioid receptor kappa 1 in guinea pig cerebellar.
Kappa-type opioid receptor, sequence (P41144 whole entry): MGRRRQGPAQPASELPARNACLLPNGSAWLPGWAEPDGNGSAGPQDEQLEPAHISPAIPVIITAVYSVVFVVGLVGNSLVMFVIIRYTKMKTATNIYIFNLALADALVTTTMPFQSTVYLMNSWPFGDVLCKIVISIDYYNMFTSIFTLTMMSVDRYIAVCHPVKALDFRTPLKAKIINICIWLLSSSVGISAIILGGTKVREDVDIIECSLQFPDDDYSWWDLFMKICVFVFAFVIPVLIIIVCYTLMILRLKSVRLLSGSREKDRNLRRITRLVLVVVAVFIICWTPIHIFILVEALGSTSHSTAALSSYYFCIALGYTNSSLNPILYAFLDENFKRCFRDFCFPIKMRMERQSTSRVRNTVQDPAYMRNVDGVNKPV

Mu-type opioid receptor, sequence (P33535 whole entry): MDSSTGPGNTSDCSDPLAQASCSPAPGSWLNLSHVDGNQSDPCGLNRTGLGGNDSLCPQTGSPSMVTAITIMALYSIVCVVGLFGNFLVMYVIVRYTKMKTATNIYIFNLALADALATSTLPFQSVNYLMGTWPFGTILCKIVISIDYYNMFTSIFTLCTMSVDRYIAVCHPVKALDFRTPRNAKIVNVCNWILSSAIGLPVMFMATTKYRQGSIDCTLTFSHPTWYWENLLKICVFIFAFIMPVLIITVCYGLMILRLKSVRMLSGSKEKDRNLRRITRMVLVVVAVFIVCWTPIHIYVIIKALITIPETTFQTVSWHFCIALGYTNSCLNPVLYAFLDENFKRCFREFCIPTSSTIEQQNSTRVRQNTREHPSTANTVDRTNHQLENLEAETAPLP
Opioid receptors; mu & kappa, sequence (P35372 whole entry, looked up): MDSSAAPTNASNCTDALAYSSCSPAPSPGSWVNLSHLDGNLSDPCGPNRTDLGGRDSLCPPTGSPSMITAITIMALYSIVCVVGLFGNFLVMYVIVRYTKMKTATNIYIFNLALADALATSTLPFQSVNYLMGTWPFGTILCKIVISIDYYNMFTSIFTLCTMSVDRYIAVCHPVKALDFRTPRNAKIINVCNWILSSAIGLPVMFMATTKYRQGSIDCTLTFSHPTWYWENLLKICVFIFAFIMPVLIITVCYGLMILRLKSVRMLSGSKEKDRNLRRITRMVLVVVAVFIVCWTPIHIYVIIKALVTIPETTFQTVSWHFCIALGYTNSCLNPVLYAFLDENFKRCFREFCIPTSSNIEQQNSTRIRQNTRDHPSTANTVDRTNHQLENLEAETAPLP
Opioid receptors; mu & kappa, sequence (P41145 whole entry, looked up): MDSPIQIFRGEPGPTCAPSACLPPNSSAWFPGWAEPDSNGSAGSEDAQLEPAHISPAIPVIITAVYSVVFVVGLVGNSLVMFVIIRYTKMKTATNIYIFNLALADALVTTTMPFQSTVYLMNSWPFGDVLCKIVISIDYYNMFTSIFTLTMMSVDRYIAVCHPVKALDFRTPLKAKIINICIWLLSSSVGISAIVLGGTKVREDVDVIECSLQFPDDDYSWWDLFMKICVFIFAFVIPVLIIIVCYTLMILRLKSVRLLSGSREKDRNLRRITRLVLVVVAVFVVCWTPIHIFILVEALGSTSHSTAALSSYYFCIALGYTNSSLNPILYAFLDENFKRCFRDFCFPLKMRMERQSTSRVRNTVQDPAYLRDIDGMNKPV

For the molecule `CCCC(=N)NCCCCNC(=O)C(CC(C)C)NC(=O)[C@]1(c2ccccc2)CC1CN1CC[C@@]2(C)c3cc(O)ccc3CC1C2C` (stereo partly drawn), in assay [1], the Selectivity ratio is 11.2. Moreover, the Ki on Mu-type opioid receptor was found to be 2280 nM; in assay [2], 203 nM.

As for `CC(C)CC(NC(=O)[C@]1(c2ccccc2)CC1CN1CC[C@@]2(C)c3cc(O)ccc3CC1C2C)C(=O)NCCCN=C(N)N` (stereo partly drawn), the Selectivity ratio in assay [1] was 8.7. Moreover, the inhibition constant (Ki) worked out at 2430 nM on Mu-type opioid receptor and 280 nM in assay [2].

For `CCC(=N)NCCCCNC(=O)C(CC(C)C)NC(=O)[C@]1(c2ccccc2)CC1CN1CC[C@@]2(C)c3cc(O)ccc3CC1C2C` (stereo partly drawn), the Selectivity ratio in assay [1] is 11.5. Besides, the Ki on Mu-type opioid receptor was 2200 nM; in assay [2], 192 nM.

Take `CCCCC(=N)NCCCCNC(=O)C(CC(C)C)NC(=O)[C@]1(c2ccccc2)CC1CN1CC[C@@]2(C)c3cc(O)ccc3CC1C2C` (stereo partly drawn): in assay [1], the Selectivity ratio was found to be 18.3. The Ki amounted to 2130 nM on Mu-type opioid receptor and 116 nM in assay [2].

On to `CC(C)CC(NC(=O)[C@]1(c2ccccc2)CC1CN1CC[C@@]2(C)c3cc(O)ccc3CC1C2C)C(=O)NCCCCCNC(=N)N` (stereo partly drawn), for which the Ki at Mu-type opioid receptor came out at 2790 nM; in assay [2], 216 nM.

As to `CCC(=N)NCCCCCNC(=O)C(CC(C)C)NC(=O)[C@]1(c2ccccc2)CC1CN1CC[C@@]2(C)c3cc(O)ccc3CC1C2C` (stereo partly drawn), in assay [1], the Selectivity ratio was found to be 14.8. Moreover, the Ki is 2210 nM on Mu-type opioid receptor and 149 nM in assay [2].

Turning to `CCCC(=N)NCCCCCNC(=O)C(CC(C)C)NC(=O)[C@]1(c2ccccc2)CC1CN1CC[C@@]2(C)c3cc(O)ccc3CC1C2C` (stereo partly drawn), in assay [1], the Selectivity ratio turned out to be 12.8. Further, the Ki came to 2000 nM on Mu-type opioid receptor and 156 nM in assay [2].

With `CCCCC(=N)NCCCNC(=O)C(CC(C)C)NC(=O)[C@]1(c2ccccc2)CC1CN1CC[C@@]2(C)c3cc(O)ccc3CC1C2C` (stereo partly drawn), the Selectivity ratio in assay [1] worked out at 16. Besides, the values for the Ki (on Mu-type opioid receptor; in assay [2]) were 2230 nM and 139 nM, respectively.

For the molecule `CC(C)CC(NC(=O)[C@]1(c2ccccc2)CC1CN1CC[C@@]2(C)c3cc(O)ccc3CC1C2C)C(=O)NCCCCCN` (stereo partly drawn), the Selectivity ratio in assay [1] stood at 11.8. The inhibition constant (Ki) at Mu-type opioid receptor is 3250 nM; in assay [2], 276 nM.

Turning to `CCCC(=N)NCCCNC(=O)C(CC(C)C)NC(=O)[C@]1(c2ccccc2)CC1CN1CC[C@@]2(C)c3cc(O)ccc3CC1C2C` (stereo partly drawn), the Selectivity ratio in assay [1] turned out to be 15. In addition, the Ki came to 3570 nM at Mu-type opioid receptor and 238 nM in assay [2].

In the case of `CC(C)CC(NC(=O)[C@]1(c2ccccc2)CC1CN1CC[C@@]2(C)c3cc(O)ccc3CC1C2C)C(=O)NCCCCN` (stereo partly drawn), the Selectivity ratio in assay [1] turned out to be 8.9. The Ki on Mu-type opioid receptor came to 3400 nM; in assay [2] it was 382 nM.

In the case of `CC(C)CC(NC(=O)[C@]1(c2ccccc2)CC1CN1CC[C@@]2(C)c3cc(O)ccc3CC1C2C)C(=O)NCCCN` (stereo partly drawn), the Selectivity ratio in assay [1] was 11.5. Besides, the Ki on Mu-type opioid receptor was 4220 nM; in assay [2], 367 nM.

On to `CC[C@H](C)[C@H](NC(=O)[C@H](CCCN=C(N)N)NC(=O)[C@H](CCCN=C(N)N)NC(=O)CNC(=O)[C@]1(c2ccccc2)CC1CN1CC[C@@]2(C)c3cc(O)ccc3CC1C2C)C(=O)OC` (stereo partly drawn) (X1-GRRI-OMe), for which the Selectivity ratio in assay [1] is 42.4.

`CC(C)CC(NC(=O)[C@]1(c2ccccc2)CC1CN1CC[C@@]2(C)c3cc(O)ccc3CC1C2C)C(=O)NCCCCCN=C(N)N` (stereo partly drawn): the Selectivity ratio in assay [1] turned out to be 12.9.

On to `CCC(=N)NCCCNC(=O)C(CC(C)C)NC(=O)[C@]1(c2ccccc2)CC1CN1CC[C@@]2(C)c3cc(O)ccc3CC1C2C` (stereo partly drawn), for which, in assay [1], the Selectivity ratio stood at 19.6. For the same molecule, the Ki is 4980 nM on Mu-type opioid receptor and 254 nM in assay [2].

Take `CC(C)CC(NC(=O)[C@]1(c2ccccc2)CC1CN1CC[C@@]2(C)c3cc(O)ccc3CC1C2C)C(=O)NCCCCN=C(N)N` (stereo partly drawn): in assay [1], the Selectivity ratio worked out at 11.8. Further, the Ki on Mu-type opioid receptor turned out to be 2950 nM; in assay [2] it was 250 nM.
